This passage reports Kd and Drug uptake results from ChEMBL document CHEMBL1153736, “Application of ring-closing metathesis macrocyclization to the development of Tsg101-binding antagonists” (Bioorg Med Chem Lett, 2010).

pKd: −log10 of the molar value. Numbered stars: 1 amine (or outer) side, 2 acyl side, 3 side chain; on linkers, the order of the positions; unused ones are H or OH. Bridge positions count the residues as written; N and C are the ends. Square brackets hold non-standard residues; d marks the D form. Peptide text beside a SMILES is read from it. * marks the point of attachment. Fluorescein(5-NHCS) = O=C1OC2(c3ccc(O)cc3Oc3cc(O)ccc32)c2cc(NC(=S)*)ccc21; X3 = O=C(CN(CCCCCCC=[*:3])[*:1])[*:2]; X5 = O=C(CN(CCCCCC=[*:3])[*:1])[*:2]; X4 = O=C(CN(CCCCC=[*:3])[*:1])[*:2]; X2 = O=C(CN(CC=[*:3])[*:1])[*:2]; NAllylGly = C=CCNCC(=O)O; Ava = NCCCCC(=O)O Some results are limits rather than exact numbers.

One series deals with T1, Tumor susceptibility gene 101 protein (Homo sapiens, UniProt Q99816).
T1 sequence (Q99816 whole entry): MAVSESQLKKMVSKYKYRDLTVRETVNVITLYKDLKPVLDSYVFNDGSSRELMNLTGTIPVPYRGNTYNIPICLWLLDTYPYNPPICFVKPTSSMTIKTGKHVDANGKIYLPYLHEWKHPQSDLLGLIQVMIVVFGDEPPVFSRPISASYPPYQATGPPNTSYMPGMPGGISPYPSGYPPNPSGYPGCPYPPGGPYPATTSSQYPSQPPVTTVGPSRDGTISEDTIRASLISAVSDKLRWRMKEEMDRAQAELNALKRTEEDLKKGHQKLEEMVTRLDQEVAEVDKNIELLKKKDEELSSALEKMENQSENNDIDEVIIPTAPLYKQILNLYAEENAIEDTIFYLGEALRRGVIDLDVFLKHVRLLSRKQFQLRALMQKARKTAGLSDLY
As to the kind of experiment: Binding affinity to ubiquitin E2 variant domain of human Tsg101 by fluorescent anisotropy.
Conditions: not given
One may read the pKd as the negative decadic logarithm of the Kd, by convention in mol/L. Consider `C=CCN(CC(=O)N1CCC[C@H]1C(=O)N[C@H](C(=O)N[C@@H](C)C(=O)N1CCC[C@H]1C(=O)N1CCC[C@H]1C(=O)N(CC=C)CC(=O)N[C@@H](CCC(=O)O)C(N)=O)[C@@H](C)O)C(=O)[C@@H]1CCCN1C(=O)CCCCNC(=S)Nc1ccc2c(c1)C1(OC2=O)c2ccc(O)cc2Oc2cc(O)ccc21` ({Fluorescein(5-NHCS)-Ava}-P[NAllylGly]PTAPP[NAllylGly]E-NH2), for which the pKd was 3.23.

As to `C[C@@H]1NC(=O)[C@H]([C@@H](C)O)NC(=O)[C@@H]2CCCN2C(=O)CN(C(=O)[C@@H]2CCCN2C(=O)CCCCNC(=S)Nc2ccc3c(c2)C2(OC3=O)c3ccc(O)cc3Oc3cc(O)ccc32)CCCC/C=C/CN(CC(=O)N[C@@H](CCC(=O)O)C(N)=O)C(=O)[C@@H]2CCCN2C(=O)[C@@H]2CCCN2C1=O` ({Fluorescein(5-NHCS)-Ava}-P[X4]PTAPP[X2]E-NH2; staple (E) 2-8), the pKd was less than 3.30.

Compound `C[C@@H]1NC(=O)[C@H]([C@@H](C)O)NC(=O)[C@@H]2CCCN2C(=O)CN(C(=O)[C@@H]2CCCN2C(=O)CCCCNC(=S)Nc2ccc3c(c2)C2(OC3=O)c3ccc(O)cc3Oc3cc(O)ccc32)CCCCC/C=C\CN(CC(=O)N[C@@H](CCC(=O)O)C(N)=O)C(=O)[C@@H]2CCCN2C(=O)[C@@H]2CCCN2C1=O` ({Fluorescein(5-NHCS)-Ava}-P[X5]PTAPP[X2]E-NH2; staple (Z) 2-8) showed a pKd of less than 3.30.

Compound `C[C@@H]1NC(=O)[C@H]([C@@H](C)O)NC(=O)[C@@H]2CCCN2C(=O)[C@H](CCC(=O)O)NC(=O)CN(C(=O)CCCCNC(=S)Nc2ccc3c(c2)C2(OC3=O)c3ccc(O)cc3Oc3cc(O)ccc32)C/C=C\CCCCCCN(CC(=O)N[C@@H](CCC(=O)O)C(N)=O)C(=O)[C@@H]2CCCN2C(=O)[C@@H]2CCCN2C1=O` ({Fluorescein(5-NHCS)-Ava}-[X2]EPTAPP[X3]E-NH2; staple (Z) 1-8) had a pKd of less than 3.30.

On to `C[C@@H]1NC(=O)[C@H]([C@@H](C)O)NC(=O)[C@@H]2CCCN2C(=O)[C@H](CCC(=O)O)NC(=O)CN(C(=O)CCCCNC(=S)Nc2ccc3c(c2)C2(OC3=O)c3ccc(O)cc3Oc3cc(O)ccc32)CCCCC/C=C/CN(CC(=O)N[C@@H](CCC(=O)O)C(N)=O)C(=O)[C@@H]2CCCN2C(=O)[C@@H]2CCCN2C1=O` ({Fluorescein(5-NHCS)-Ava}-[X5]EPTAPP[X2]E-NH2; staple (E) 1-8), for which the pKd was less than 3.30.

The test system of a further series is HeLa. As to the kind of experiment: Cellular uptake in human HeLa cells assessed as fluorescence intensity by FACS analysis relative to control. It is filed as ADME, cell-based. The following applies: in the assay text read “fluorescence microscopy” for “FACS analysis”. Summed up: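 Uptake of FITC-tagged peptide-peptoid hybrids was measured by fluorescence microscopy. The value is the average fluorescence intensity of treated cells, quantified from at least 20 cells taken from 4–6 fields, each field holding about 5 cells.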
(A flow cytometer gives signals particle by particle.)
`C=CCN(CC(=O)N1CCC[C@H]1C(=O)N[C@H](C(=O)N[C@@H](C)C(=O)N1CCC[C@H]1C(=O)N1CCC[C@H]1C(=O)N(CC=C)CC(=O)N[C@@H](CCC(=O)O)C(N)=O)[C@@H](C)O)C(=O)[C@@H]1CCCN1C(=O)CCCCNC(=S)Nc1ccc2c(c1)C1(OC2=O)c2ccc(O)cc2Oc2cc(O)ccc21` ({Fluorescein(5-NHCS)-Ava}-P[NAllylGly]PTAPP[NAllylGly]E-NH2): the Drug uptake is on record as 74%.
